The test system of data set [1] is Human alphaherpesvirus 1. Description: Antiviral activity against HSV1 F infected in african green monkey Vero cells assessed as reduction of virus-induced cytopathic effect by cellular replication assay. The data set is classed as functional, organism-based. In short, it runs like this:
(§1)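 HSV1 strain F replication in Vero cells, 0.1 nM to 125 µM. IC50 is the concentration reducing viral cytopathic effect by 50%; Tox50 is the concentration reducing cell viability by 50%. SI = Tox50/IC50.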
(In general: Protection from cytopathic effect is a common read-out in antiviral testing.)

The subject of data set [2] is Vero. The experiment in a line: Cytotoxicity against african green monkey Vero cells by crystal violet staining. The data set is classed as cell-based. The conditions noted are these: chlorocebus sabaeus.
Data set [3] has as its system Eimeria tenella. The experiment in a line: Antiparasitic activity against Eimeria tenella Houghton infected in PCKC at 10 ppm treated 2 hrs postinfection by MMDA assay. The class given is functional, organism-based. In short, it runs like this: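 Confluent primary chicken kidney cell monolayers (DMEM or RPMI with 10% FBS, glutamine, essential amino acids; 37 °C, 5% CO2) in 96-well plates infected with E. tenella Houghton; compounds added 2 h post infection at 200, 10, 1, 0.1 ppm. Stopped 120 h post infection; monolayer disruption scored microscopically or by crystal violet after MeOH fixation (2 full, 1 weak, 0 none).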

Data set [4] concerns Eimeria tenella. The experiment in a line: Antiparasitic activity against Eimeria tenella Houghton infected in PCKC at 1 ppm treated 2 hrs postinfection by MMDA assay. The data set is classed as functional, organism-based. In short, it runs like this: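 Primary chicken kidney cell monolayers grown to confluence with 10% FBS, glutamine and essential amino acids at 37 °C, 5% CO2, in 96-well plates. They were infected with E. tenella Houghton, and test samples were added 2 h post infection. Tested at 200, 10, 1 and 0.1 ppm; stopped at 120 h. Monolayer integrity was read microscopically or by MeOH fixation and crystal violet. Scored as full, weak, none or cytotoxic.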

The subject of data set [5] is Neospora caninum. The experiment in a line: Antiparasitic activity against Neospora caninum NC-1 infected in african green monkey Vero cells treated 2 hrs postinfection by MMDA assay. The data set is classed as functional, organism-based.
Data set [6] is described as follows: Cytotoxicity against PCKC by crystal violet staining. On the set-up: species or system Gallus gallus. As to conditions: chicken. The method, boiled down:
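Uninfected compound-treated primary chicken kidney cells served as toxicity controls in the 120 h monolayer assay (200, 10, 1, 0.1 ppm). Viability judged microscopically or by crystal violet after 5 min MeOH fixation.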

The nature of data set [7]: Selectivity index, ratio of cytotoxicity against african green monkey Vero cells to IC50 for HSV1 F. The class given is toxicity, cell-based. The conditions noted are these: read-out: Selectivity Index. The method, boiled down: as §1
For data set [8], the target named is T1, Estrogen receptor beta (Homo sapiens, UniProt Q92731). The experiment in a line: Agonist activity at ERbeta up to 10 uM by fluorescence polarization assay. The data set is classed as functional. Background: Fluorescence polarisation rises when a labelled molecule tumbles more slowly, as on binding a larger partner.
Data set [9] concerns the target T1, Estrogen receptor beta. Description: Agonist activity at ERbeta by fluorescence polarization assay. The class given is functional.
For data set [10], the system named is Vero. The experiment in a line: Cytotoxicity against african green monkey Vero cells at 2.5 uM by crystal violet staining. The data set is classed as cell-based. The conditions noted are these: chlorocebus sabaeus.
The subject of data set [11] is Vero. The experiment in a line: Cytotoxicity against african green monkey Vero cells at 10 uM by crystal violet staining. The data set is classed as cell-based. The conditions noted are these: chlorocebus sabaeus.
Setting [12] is: Human alphaherpesvirus 1, F, Vero.

As usually defined, the IC50 is the point on the concentration scale where inhibition reaches its midpoint. What is called EC50 is the concentration at which the effect is half-maximal.

Calls of active or inactive are those of the source. The rule behind the calls is not given here.

T1 sequence (Q92731 whole entry): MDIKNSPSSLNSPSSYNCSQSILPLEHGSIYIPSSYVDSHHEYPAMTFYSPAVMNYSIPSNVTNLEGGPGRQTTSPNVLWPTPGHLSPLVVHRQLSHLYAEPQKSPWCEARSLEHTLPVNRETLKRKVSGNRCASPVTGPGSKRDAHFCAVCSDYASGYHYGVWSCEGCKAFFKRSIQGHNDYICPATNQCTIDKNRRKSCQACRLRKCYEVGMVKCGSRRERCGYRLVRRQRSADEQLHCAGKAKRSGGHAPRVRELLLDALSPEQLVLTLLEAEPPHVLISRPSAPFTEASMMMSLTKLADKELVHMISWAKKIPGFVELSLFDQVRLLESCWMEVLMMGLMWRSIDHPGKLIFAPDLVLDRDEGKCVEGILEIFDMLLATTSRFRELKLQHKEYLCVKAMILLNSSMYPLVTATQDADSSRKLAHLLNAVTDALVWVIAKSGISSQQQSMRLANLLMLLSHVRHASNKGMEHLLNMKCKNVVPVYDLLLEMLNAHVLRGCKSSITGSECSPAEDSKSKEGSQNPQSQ

Consider `C[C@@H]1C[C@H]2O[C@@H]2/C=C\C=C\C(=O)Cc2c(Cl)c(O)cc(O)c2C(=O)O1` [RADICICOL], for which the IC50 in data set [1] (setting [12]) was found to be 0.2 µM. For the same molecule, the Activity result in [2] and in data set [6] was “Toxic” throughout. Besides, the outcome in data set [3] was Active. The outcome in [4] and in [5] was inactive.
For `CC/C=C\[C@H](O)[C@H](O)C1=C(C)C(=O)[C@]2(O1)C(=O)N[C@@](OC)(C(=O)c1ccccc1)[C@@H]2O` [PSEUROTIN A], the half-inhibitory concentration (IC50) in data set [1] (setting [12]) was determined as 50 µM. Further, in data set [7], the selectivity ratio worked out at 6. For the same molecule, the outcome in data set [3] was Active. Besides, the outcome in [5] was inactive.
`C[C@H]1C/C=C/C(O)C/C=C/C(=O)Cc2c(Cl)c(O)cc(O)c2C(=O)O1` (stereo not given in full) [POCHONIN E]: in [1] (setting [12]), the half-inhibitory concentration (IC50) is 1.5 µM. Further, the result in [5] and in [8] was inactive. Moreover, the Activity entry in data set [6] is “Toxic”.
Regarding `C[C@@H]1C[C@H]2O[C@@H]2CC/C=C/C(=O)Cc2cc(O)cc(O)c2C(=O)O1` [MONOCILLIN III], the half-maximal inhibitory concentration (IC50) in data set [1] (setting [12]) was found to be 0.4 µM. Further, in data set [7], the selectivity ratio was determined as 7.5. In addition, the outcome in data set [5] and in data set [8] was inactive.
Regarding `C[C@H]1C[C@H]2O[C@@H]2CC/C=C/C(=O)Cc2c(Cl)c(O)cc(O)c2C(=O)O1` [POCHONIN A], in [1] (setting [12]), the 50% inhibitory concentration (IC50) was found to be 2 µM. In data set [3], the result was Active. In addition, the outcome in [5] and in data set [8] was inactive.
For the molecule `C[C@H]1CCCC(=O)CCCCCc2cc(O)cc(O)c2C(=O)O1` (stereo in doubt; 16), in data set [1], the result was inactive.
In turn, `C[C@H]1CCCC(=O)CCCCCc2cc(O)cc(O)c2C(=O)O1` (stereo in doubt; 19) [ZEARALANONE] returned an EC50 in data set [9] of 0.66 µM.
In the case of `C[C@H]1CCCC(=O)CCCCCc2cc(O)cc(O)c2C(=O)O1` (stereo in doubt; 19), in data set [1], the result was inactive.
As for `C[C@H]1C[C@H]2O[C@@H]2CCCCC(=O)Cc2c(Cl)c(O)cc(O)c2C(=O)O1` [TETRAHYDROMONORDEN], in data set [1] (setting [12]), the concentration for half-maximal inhibition (IC50) is 1.5 µM. Moreover, the outcome in data set [3] was Active. In addition, the outcome in data set [4], in data set [5] and in data set [8] was inactive.
Regarding `C[C@H]1CCC[C@H](O)CCCCCc2cc(O)cc(O)c2C(=O)O1`, the result in data set [1] was inactive.
Turning to `C[C@@H]1C/C=C/CC/C=C/C(=O)Cc2c(Cl)c(O)cc(O)c2C(=O)O1` [POCHONIN D], the result in data set [1], in [5] and in [8] was inactive. Also, the Activity result in [10] and in [6] was “Toxic” in each case.
As to `C[C@H]1C/C=C/CC/C=C/C(=O)Cc2cc(O[C@@H]3O[C@H](CO)[C@@H](O)[C@H]3O)cc(O)c2C(=O)O1` [MONOCILLIN II GLYCOSIDE], the Activity entry in data set [11] and in data set [6] was “Toxic” each time. The outcome in data set [5] and in [8] was inactive.
`C[C@H]1CCC[C@@H](O)CCCCCc2cc(O)cc(O)c2C(=O)O1` (stereo in doubt; 17) [TALERANOL]: the concentration for half-maximal inhibition (IC50) in [1] (vero) was 1.5 µM.
`C[C@H]1C[C@H](O)C(Cl)/C=C\C=C\C(=O)Cc2c(Cl)c(O)cc(O)c2C(=O)O1` (stereo not given in full) [POCHONIN C]: the IC50 in data set [1] (setting [12]) amounted to 6 µM. The outcome in [5] and in data set [8] was inactive. Further, the Activity entry in data set [6] was “Toxic”.
In the case of `COc1cc(O)c2c(c1)/C=C/CCC[C@H](O)CCC[C@H](C)OC2=O`, the result in data set [1] and in data set [9] was inactive.
As to `C[C@H]1CCCC(=O)CCCCCc2cc(O)cc(O)c2C(=O)O1` (stereo in doubt; 16) [ZEARALANONE], in data set [9], the EC50 came to 0.038 µM.
In the case of `C[C@H]1C[C@H]2O[C@@H]2C[C@H](O)/C=C/C(=O)Cc2c(Cl)c(O)cc(O)c2C(=O)O1` [POCHONIN B], the half-inhibitory concentration (IC50) in [1] (setting [12]) was found to be 10 µM. For the same molecule, the result in data set [5] and in data set [8] was inactive. In addition, the Activity result in [6] was “Toxic”.
With `C[C@H]1CCC[C@@H](O)CCCCCc2cc(O)cc(O)c2C(=O)O1` (stereo in doubt; 21) [TALERANOL], in data set [1] (vero), the concentration for half-maximal inhibition (IC50) worked out at 15 µM.
On to `C[C@H]1CCCC(=O)CCC/C=C/c2cc(O)cc(O)c2C(=O)O1` [ZEARALENONE], for which, in data set [1], the result was inactive. The molecule also registered a half-maximal effective concentration (EC50) in data set [9] of 0.11 µM.

The values above are taken from ChEMBL document CHEMBL1146536, “Pochonins A-F, new antiviral and antiparasitic resorcylic acid lactones from Pochonia chlamydosporia var. catenulata” (J Nat Prod, 2003).
